Measurements of several laboratories.
Compare with care: the assays were run in different laboratories.
Target: cAMP-dependent protein kinase catalytic subunit alpha (PRKACA, Homo sapiens, UniProt P17612)

| Compound | effect on | method | concentration | remaining binding [%] |
| --- | --- | --- | --- | --- |
| COCCOc1nc(-c2ccc(Cl)nc2)nc2c1CN(C(=O)c1ncn3ccccc13)CC2 | cell-free assay | competition with immobilised ligand | 0.1 µM | 82 |
| C[C@@H]1CCN(c2nccc(-c3cnn4ncccc34)n2)C1 | binding | – | 1 µM | 100 |
| C[C@@H](c1ccc(-n2cnc3c(N)ncnc32)cc1)N1CCc2nn(C)c(Cc3ccccc3)c2C1=O | binding | competition with immobilised ligand | 0.1 µM | 100 |
| O=C(c1ccc(Nc2ncc(Cl)c(-c3ccc(Cl)s3)n2)cc1)N1CCC(N2CCCC2)CC1 | binding | competition with immobilised ligand | 1 µM | 97 |
| Nc1ncc2c(n1)-c1c([nH]c3ccc(C#CC4CC4)cc13)CCCC2 | binding | competition with immobilised ligand | 1 µM | 86 |
| Cc1c(C(=O)O)cc(-c2ccc(C3CCNCC3)cc2)c2ccc(-c3ccc(C(F)(F)F)cc3)cc12 | cell-free assay | competition with immobilised ligand | 1 µM | 100 |
| CN(C)c1nccc(-c2cnc3ncccn23)n1 | binding | – | 1 µM | 83 |
| COc1ccc2c(c1)O[C@@H](c1ccc(OC)c(OC)c1)C[C@H]2NC(=O)C1(c2ccc3c(c2)OC(F)(F)O3)CC1 | cell-free assay | competition with immobilised ligand | 1 µM | 100 |
| O=C(NCCCN1CCOCC1)c1ccc(Nc2ncc(Cl)c(-c3ccc(Cl)s3)n2)cc1 | binding | competition with immobilised ligand | 1 µM | 100 |
| CNC(=O)c1ccc(Nc2ncc(C(F)(F)F)c(NCc3nccnc3N(C)S(C)(=O)=O)n2)cc1 | cell-free assay | competition with immobilised ligand | 0.1 µM | 100 |
| O=C(NCC1CCOCC1)c1n[nH]cc1NC(=O)c1c(F)cccc1F | binding | competition with immobilised ligand | 1 µM | 100 |
| CS(=O)(=O)N1CCCC(NC(=O)[C@H](CCC2CCCCC2)NC(=O)c2ccc(CNc3ncnc4c3nnn4-c3ccccc3)cc2)C1 (stereo partly drawn) | cell-free assay | competition with immobilised ligand | 0.1 µM | 100 |
| CC1CCCN1c1nccc(-c2cnn3ncccc23)n1 (stereo not drawn) | binding | – | 1 µM | 100 |
| CNC(=O)[C@@H]1CC[C@@H](n2c(-c3ccc4cnccc4c3)nc3ccc(C(=O)NCc4cccc(C(N)=O)c4)cc32)C1 | binding | competition with immobilised ligand | 1 µM | 100 |
| O=C(N[C@H]1CCCCC/C=C\C2C[C@@]2(C(=O)O)NC(=O)[C@@H]2C[C@@H](Oc3ccncc3)CN2C1=O)OC1CCCC1 (stereo partly drawn) | cell-free assay | competition with immobilised ligand | 1 µM | 92 |
| N#Cc1ccccc1CSc1nnc2c(n1)[nH]c1ccccc12 | binding | competition with immobilised ligand | 10 µM | 72 |
| C=CC(=O)N1CCC(C(=O)NCC(=O)N2CCN(c3nc(-c4cnc(N)nc4C(F)F)nc(N4CCOCC4)n3)CC2)CC1 | binding | competition with immobilised ligand | 1 µM | 100 |
| CN(C)c1nccc(-c2cnn3ncccc23)n1 | binding | – | 1 µM | 100 |
| C[C@@H]1CN(c2ccc3ncc(-c4ccc5[nH]nc(C6CC6)c5c4)n3n2)C[C@H](C)O1 | binding | competition with immobilised ligand | 0.5 µM | 100 |
| O=C(c1ccc(Nc2nccc(-c3cc4ccccc4s3)n2)cc1)N1CCC(N2CCCC2)CC1 | binding | competition with immobilised ligand | 1 µM | 100 |
| c1cncc(-c2cccc(Nc3nccc(NC4CCCCC4)n3)c2)c1 | binding | competition with immobilised ligand | 10 µM | 50 |
